This is a sample that favours compounds with a hit; in the whole collection about 1.6% have one here.
Cardio protect – protects H9c2 cardiomyocytes from peroxide injury; H2O2 injury protection, ATPLite, 2 h; protection from H2O2 cell death, % at 20 µM; hit rate 0.63% among 360,000; AID 588492;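 active means compounds giving at least 50% protection of heart cells from peroxide-induced death in the single-dose screen, raw or plate-pattern-corrected value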
ASAP1 GAP inh – blocks human ASAP1-stimulated Arf1 GTP hydrolysis | hit rate 0.19% among 360,000 | AID 624377 | inhibition, % at 16.5 µM | Q9ULH1 | GDP FP detection; in the data active means inhibition above about 25%
ARFGAP1 inhibitor – rat ARFGAP1 inhibition; Arfgap1-stimulated ARF1 GTP hydrolysis, GDP FP detection; inhibition, % at 16.5 µM; hit rate 0.26% among 360,000;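 active means inhibition above a per-plate limit, mean inhibition of low control wells plus 3 SD, cut at about 25% in these data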
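System: truncated rat Arfgap1 GAP domain / Benchmarks: high control wells lacking Arfgap1, low control full reaction with DMSO / Times: compound-enzyme preincubation 20 min, reaction 120 min, detection 60 min, 25 °C / Repeats: one replicate per compound / Also added: human ARF1(Δ1-17)-GTP substrate / Measured by: Tracer-displacement fluorescence polarization with EDTA stop, 620/688 nm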
Neddyl block – cullin neddylation inhibition; TR-FRET cullin neddylation, biochemical; inhibition, % at 25 µM; hit rate 0.58% among 360,000; P61081+Q13564; in the data active means inhibition above about 36%
Target sequence (P61081 whole entry, looked up): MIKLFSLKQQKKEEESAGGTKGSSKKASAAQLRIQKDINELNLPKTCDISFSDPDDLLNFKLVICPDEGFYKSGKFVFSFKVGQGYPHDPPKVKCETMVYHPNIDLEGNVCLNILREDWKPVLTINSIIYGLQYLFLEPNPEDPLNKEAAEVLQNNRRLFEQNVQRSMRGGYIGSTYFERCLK
Target sequence (Q13564 whole entry, looked up): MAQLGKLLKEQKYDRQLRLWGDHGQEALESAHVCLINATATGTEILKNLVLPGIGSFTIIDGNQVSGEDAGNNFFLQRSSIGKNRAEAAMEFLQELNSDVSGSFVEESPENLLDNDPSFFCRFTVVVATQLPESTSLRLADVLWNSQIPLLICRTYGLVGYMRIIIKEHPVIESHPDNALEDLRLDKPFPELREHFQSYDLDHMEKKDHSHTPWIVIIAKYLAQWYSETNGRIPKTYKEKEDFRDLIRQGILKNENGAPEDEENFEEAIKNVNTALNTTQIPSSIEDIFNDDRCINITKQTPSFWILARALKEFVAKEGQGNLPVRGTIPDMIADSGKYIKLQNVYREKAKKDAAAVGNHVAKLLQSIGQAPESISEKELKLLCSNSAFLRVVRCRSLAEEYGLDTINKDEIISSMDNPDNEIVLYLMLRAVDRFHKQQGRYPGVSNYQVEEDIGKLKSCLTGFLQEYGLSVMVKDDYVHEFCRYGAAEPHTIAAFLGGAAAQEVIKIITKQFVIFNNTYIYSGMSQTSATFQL
Each line names hits and unclear results; the compound was inactive in the other large screens.

N#CCCN1CCC(N)=NC1=NC#N	none (no result: Cardio protect, Neddyl block)
Cc1ccc(C(=O)NCc2nnc(SCC(=O)Nc3sc4c(c3C#N)CCCC4)n2C)cc1	ARFGAP1 inhibitor 25
Cc1cc(C)n2nc(C(=O)N/N=C/c3c4ccccc4cc4ccccc34)nc2n1	Cardio protect 64.2
O=C1OCCN1C(=O)[C@H]1[C@H](c2ccc([N+](=O)[O-])cc2)C(c2cccc(Cl)c2)=NN1c1ccc(Br)cc1	Cardio protect 51.4
COc1ccc(S(=O)(=O)N2CCCCCC2)cc1NC(=O)c1c2c(nc3ccccc13)CCN(Cc1ccccc1)C2	none
COc1ccc(-c2ccc3nnc(SCC(=O)N4CCCC4)n3n2)cc1	Neddyl block 56
C[C@H](CO)N1C[C@H](C)[C@@H](CN(C)Cc2ccc(Cl)c(Cl)c2)Oc2c(NS(=O)(=O)c3ccc(F)cc3)cccc2C1=O	ASAP1 GAP inh 31
Cc1cc2c(nc1C)CCCN2Cc1ccccn1	none (no result: Cardio protect, Neddyl block)
COC(=O)c1cc(NC(=O)Nc2cc(OC)ccc2OC)cc(C(=O)OC)c1	Cardio protect 53.5
COc1ccc(C2CC(=O)C(c3ccc(C(N)=O)cc3)=CN2Cc2ccccc2)cc1 (stereo not drawn)	none (no result: Cardio protect, Neddyl block)
COC(=O)Cn1c(=NC(=O)c2cc(-c3cccs3)nc3ccccc23)sc2cc(S(N)(=O)=O)ccc21	Cardio protect 66
COC(=O)c1ccccc1NC(=O)/C=C/c1cc(OC)c(OC)c(OC)c1	Cardio protect 57
COc1ccc2cc3cc(C(=O)Nc4cc(OC)c(OC)c(OC)c4)oc3nc2c1	Cardio protect 58
CCOC(=O)c1cc(-c2ccc(/C=N\n3cnnc3)o2)ccc1Cl	Cardio protect 66.7
COc1ccc(OC)c(-c2cc(C(=O)Nc3c(C)nn(Cc4ccc(Cl)cc4)c3C)no2)c1	none
NC(=O)c1c(N)[nH]c(C(=O)c2ccccc2)c1-c1ccc2ccccc2c1	none (no result: Cardio protect, Neddyl block)
COc1cc(C(=O)Nc2ccccc2C(=O)Nc2ccccn2)cc(OC)c1OC	Cardio protect 60.2
CCC(C(=O)NC(C)(C)C)n1c(C(c2ccccc2)c2ccccc2)nc2ccccc21 (stereo not drawn)	none (no result: Cardio protect)
Cc1ccc(-c2cc(-c3ccccc3Cl)[nH]n2)c(O)c1	none
COc1cc(C2c3c(oc4ccccc4c3=O)C(=O)N2c2ccc(C)cn2)ccc1O (stereo not drawn)	Cardio protect 63.4
COc1ccc2oc(C(=O)OC(C)C(=O)N3CCC(C)CC3)c(C)c2c1 (stereo not drawn)	none (not shown: Neddyl block)
CC(C)(C)OC(=O)CNC(=O)c1[nH]cnc1C(=O)NC(c1ccccc1)c1ccccc1	Cardio protect 59
Cc1ccc(NCc2ccc(O)c3ncccc23)cc1	Cardio protect 81.8
CCOc1ccc(NC(=O)c2cn(-c3ccc(OCC)cc3)c(=O)c3cc(OC)c(OC)cc23)cc1	none
COc1ccc(CNC(=O)Cn2cnc3c(NCc4ccccc4)ncnc32)cc1	none
CS(=O)(=O)c1ccccc1-c1nc(-c2ccc(C(F)(F)F)cc2)no1	none
CCc1c(-c2ccc(F)cc2F)ncn1CCc1ccccc1OC	none (no result: Cardio protect, Neddyl block)
COc1ccc(N=Cc2sc(O)c3ccccc23)cc1	Cardio protect 51
CN(CCOc1ccc(Cl)cc1)C(=O)c1cc(-c2ccco2)nc2ccccc12	Neddyl block 62.4
COC(=O)C1=C(C)N(Cc2ccc(C(F)(F)F)cc2)C(=NCC2CC2)NC1c1ccccc1C(F)(F)F (stereo not drawn)	none (no result: Cardio protect, Neddyl block)
CN(C)c1ccc(/C=N/NC(=O)c2ccc3c(c2)OCCO3)cc1	Neddyl block 61
O=S(=O)(c1ccccc1)N1CCN(c2nc(-c3cccnc3)nc3ccccc23)CC1	Cardio protect 57.9
O=C(CCc1nc2ccccc2c(=O)[nH]1)N1CCN(S(=O)(=O)c2cc(Cl)ccc2Cl)CC1	Cardio protect 61
COCc1[nH]nc2c1C(c1ccc(Br)cc1)N(Cc1ccccc1)C2=O (stereo not drawn)	none (no result: Cardio protect, Neddyl block)
O=C(Cn1nc(-c2ccco2)ccc1=O)Nc1ccc(Br)cc1	Neddyl block 45.0
Cc1cccc(NC(=O)Cn2nc(-c3ccco3)ccc2=O)c1C	Neddyl block 42.6
CCCC(=O)N(C1CC(C)C(C#N)(C#N)C1(C#N)C#N)N(C)C (stereo not drawn)	Neddyl block 53.4
O=C(CNC(=O)c1ccccc1Br)N/N=C\c1cc([N+](=O)[O-])cc(Br)c1O	none
O=c1[nH]c(CN2CCc3ccccc3C2)nc2ccccc12	none
COc1cc(C(=O)Nc2ccc(NC(=O)C3CCCCC3)nc2)cc(OC)c1OC	none
S=C(NCc1ccncc1)Nc1ccc(Cl)c(Cl)c1	none
COC(=O)N1Cc2ccnnc2CC1c1ccccc1-c1ccc(F)cc1 (stereo not drawn)	none (no result: Cardio protect, Neddyl block)
O=C(c1cc2c(s1)-c1ccccc1OC2)N1CCc2ccccc2C1	none (not shown: Neddyl block)
C[C@@H]1CC=C[C@H]2[C@H]1C(=O)N(Cc1ccccc1)[C@H]2c1ccc(/C=C/c2ccccc2)cc1F	Neddyl block 42
COc1ccc2oc(C(=O)OCC(=O)N(C)c3c(N)n(Cc4ccccc4)c(=O)[nH]c3=O)c(C)c2c1	Neddyl block 58.0
O=C(NCc1ccc(F)cc1F)[C@@H]1CCCN1C(=O)[C@@H]1CCCN1C(=O)c1ccccc1	none (no result: Cardio protect)
CC(C(=O)NCc1ccccc1)n1c(CSCCOc2ccccc2)nc2ccccc21 (stereo not drawn)	none (no result: Cardio protect)
Cc1cc(=O)[nH]c(N=N/C(=N/Nc2ccc(O)cc2)c2ccccc2)n1	none
O=C(Cc1ccccc1)N/N=C/c1cc(Br)c(Br)o1	ASAP1 GAP inh 27
Cc1ccc(N=Nc2c(N)n[nH]c2N)cc1	none
CCC(=NNC(=O)c1ccc2c(c1)nc(C)n2CC)c1cc(F)ccc1O	Cardio protect 52.2
Cc1ccc(-c2nnc(-c3cccc4ccccc34)o2)cc1	none (not shown: Neddyl block)
O=c1c2ccccc2nc(-c2ccco2)n1Cc1ccccc1	none
O=C(CNC(=O)c1nc[nH]c1C(=O)NCc1ccccc1)OCc1ccccc1	Cardio protect 103
COc1ccccc1N1CCN(C(=O)c2ccc3nc(-c4ccco4)c(-c4ccco4)nc3c2)CC1	Cardio protect 63.5
O=C(NCc1ccco1)C(c1ccccc1)N(C(=O)Cc1cccs1)c1ccccc1F (stereo not drawn)	Cardio protect 75.0
CC1CC(=O)Nc2ccccc2N1C(=O)COc1ccccc1C(N)=O (stereo not drawn)	none
Cn1ccc2c(-c3cccc4ccccc34)cc3c(c21)C1CCC3C1 (stereo not drawn)	none (not shown: Neddyl block)
CSCC[C@H](NC(=O)Cc1c(C)c2cc3c(C)c(C)oc3cc2oc1=O)C(=O)N[C@@H](C(=O)O)c1ccccc1	none (not shown: Neddyl block)
CCN1CCc2c(sc(NC(=O)c3ccc(S(=O)(=O)N(C)c4ccccc4)cc3)c2C(=O)NC)C1	Cardio protect 56.9 (no result: ASAP1 GAP inh, ARFGAP1 inhibitor)
CCc1nnc(NC(=O)CSc2nnc(CNc3ccc(OC)cc3)n2C)s1	Cardio protect 68
COC(=O)Cc1nnn2c1CC(OC)c1cc(Br)ccc1-2 (stereo not drawn)	none (no result: Cardio protect, Neddyl block)

Assay outcomes: PubChem BioAssay, several laboratories
